ChEMBL document CHEMBL1177716, “Kinesin spindle protein (KSP) inhibitors with 2,3-fused indole scaffolds” (J Med Chem, 2010)
The source made the active and inactive calls. No cut-off for these calls is given here.

Key:
[1] = system: HeLa; test: Cell cycle arrest in human HeLa cells assessed as accumulation at M phase at 36 uM after 20 hrs by DAPI staining relative to taxol; format: functional; details: in the assay text read “at 32 uM” for “at 36 uM”
How it was run: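 HeLa cells were exposed to compound for 20 h and scored for M-phase arrest. Mitotic index was expressed as a percentage of the induction given by 0.1 μM taxol.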

[2] = organism: Sus scrofa; test: Inhibition of pig brain topoisomerase 2-mediated supercoiled DNA relaxation after 20 mins by agarose gel electrophoresis analysis
How it was run: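 Supercoiled DNA was incubated with topo II, with or without test compound. Gel lanes included supercoiled DNA alone, DNA plus enzyme without compound, and DNA plus enzyme with AMSA as the reference inhibitor.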

[3] = system: HeLa; test: Cytotoxicity against human HeLa cells after 48 hrs […]; format: functional, cell-based; details: Homo sapiens, HeLa, 48 h
[4] = molecular target: T1, Kinesin-like protein KIF23 (Homo sapiens) (UniProt Q02241); test: Inhibition of MKLP-1 ATPase activity at 20 uM
T1 sequence (whole entry): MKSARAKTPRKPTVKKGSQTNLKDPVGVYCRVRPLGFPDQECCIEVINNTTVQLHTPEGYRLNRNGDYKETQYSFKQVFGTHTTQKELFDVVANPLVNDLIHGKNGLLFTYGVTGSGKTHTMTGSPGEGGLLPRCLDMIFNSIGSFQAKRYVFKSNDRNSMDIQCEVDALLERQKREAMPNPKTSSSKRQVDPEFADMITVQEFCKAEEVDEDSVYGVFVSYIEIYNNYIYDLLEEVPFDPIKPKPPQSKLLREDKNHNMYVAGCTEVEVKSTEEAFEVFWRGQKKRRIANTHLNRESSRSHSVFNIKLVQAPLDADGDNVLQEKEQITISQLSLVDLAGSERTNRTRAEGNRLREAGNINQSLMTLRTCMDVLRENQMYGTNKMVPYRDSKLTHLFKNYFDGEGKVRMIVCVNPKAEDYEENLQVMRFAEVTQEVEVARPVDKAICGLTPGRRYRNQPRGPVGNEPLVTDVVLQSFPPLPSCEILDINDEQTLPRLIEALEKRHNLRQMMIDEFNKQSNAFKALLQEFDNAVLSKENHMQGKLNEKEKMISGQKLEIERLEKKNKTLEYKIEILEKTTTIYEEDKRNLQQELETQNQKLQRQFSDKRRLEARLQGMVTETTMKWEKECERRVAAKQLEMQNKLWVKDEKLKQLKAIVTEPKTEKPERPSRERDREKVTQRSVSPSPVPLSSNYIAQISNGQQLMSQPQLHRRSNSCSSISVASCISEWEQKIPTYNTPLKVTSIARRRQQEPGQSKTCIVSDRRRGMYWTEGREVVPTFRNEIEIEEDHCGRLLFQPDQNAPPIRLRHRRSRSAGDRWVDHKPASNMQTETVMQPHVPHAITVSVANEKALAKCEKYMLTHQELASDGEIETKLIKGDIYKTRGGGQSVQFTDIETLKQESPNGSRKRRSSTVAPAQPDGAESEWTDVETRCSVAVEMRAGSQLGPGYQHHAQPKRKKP

[5] = molecular target: T2, Kinesin-like protein KIF11 (Homo sapiens, UniProt P52732); test: Inhibition of human C-terminally His6-tagged microtubule-activated KSP motor domain ATPase activity after 30 mins by luciferase-derived luminescence assay
T2 sequence (P52732 whole entry): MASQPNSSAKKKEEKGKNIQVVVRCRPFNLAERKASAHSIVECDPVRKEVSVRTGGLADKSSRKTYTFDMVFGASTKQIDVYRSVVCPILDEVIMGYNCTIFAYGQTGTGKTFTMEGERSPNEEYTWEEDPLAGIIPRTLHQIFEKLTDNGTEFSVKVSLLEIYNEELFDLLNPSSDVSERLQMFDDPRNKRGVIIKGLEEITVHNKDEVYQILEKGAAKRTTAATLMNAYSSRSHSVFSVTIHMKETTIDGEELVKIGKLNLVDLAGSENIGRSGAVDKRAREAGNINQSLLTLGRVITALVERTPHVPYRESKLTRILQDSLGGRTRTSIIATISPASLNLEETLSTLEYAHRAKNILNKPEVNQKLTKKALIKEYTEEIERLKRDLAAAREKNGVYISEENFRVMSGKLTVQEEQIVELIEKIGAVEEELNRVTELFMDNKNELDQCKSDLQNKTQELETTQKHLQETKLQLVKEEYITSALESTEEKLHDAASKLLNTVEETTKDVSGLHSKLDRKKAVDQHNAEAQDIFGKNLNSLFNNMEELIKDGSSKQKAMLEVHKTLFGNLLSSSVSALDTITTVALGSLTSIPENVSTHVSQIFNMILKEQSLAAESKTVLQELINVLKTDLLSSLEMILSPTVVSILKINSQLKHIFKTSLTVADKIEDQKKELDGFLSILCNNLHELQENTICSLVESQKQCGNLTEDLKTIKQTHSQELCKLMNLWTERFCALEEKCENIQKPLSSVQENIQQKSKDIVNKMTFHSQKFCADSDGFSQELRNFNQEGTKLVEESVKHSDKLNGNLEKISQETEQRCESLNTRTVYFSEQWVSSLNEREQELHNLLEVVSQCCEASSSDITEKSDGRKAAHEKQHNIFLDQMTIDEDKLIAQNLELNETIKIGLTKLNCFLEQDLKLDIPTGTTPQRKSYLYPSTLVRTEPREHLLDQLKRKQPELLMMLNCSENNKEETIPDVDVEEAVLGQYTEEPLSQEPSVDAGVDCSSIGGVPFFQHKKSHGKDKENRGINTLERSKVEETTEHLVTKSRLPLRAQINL

[6] = molecular target: Centromere-associated protein E (Homo sapiens) (UniProt Q02224); test: Inhibition of CENP-E ATPase activity at 20 uM
Chain of Centromere-associated protein E (Homo sapiens) (Q02224 whole entry): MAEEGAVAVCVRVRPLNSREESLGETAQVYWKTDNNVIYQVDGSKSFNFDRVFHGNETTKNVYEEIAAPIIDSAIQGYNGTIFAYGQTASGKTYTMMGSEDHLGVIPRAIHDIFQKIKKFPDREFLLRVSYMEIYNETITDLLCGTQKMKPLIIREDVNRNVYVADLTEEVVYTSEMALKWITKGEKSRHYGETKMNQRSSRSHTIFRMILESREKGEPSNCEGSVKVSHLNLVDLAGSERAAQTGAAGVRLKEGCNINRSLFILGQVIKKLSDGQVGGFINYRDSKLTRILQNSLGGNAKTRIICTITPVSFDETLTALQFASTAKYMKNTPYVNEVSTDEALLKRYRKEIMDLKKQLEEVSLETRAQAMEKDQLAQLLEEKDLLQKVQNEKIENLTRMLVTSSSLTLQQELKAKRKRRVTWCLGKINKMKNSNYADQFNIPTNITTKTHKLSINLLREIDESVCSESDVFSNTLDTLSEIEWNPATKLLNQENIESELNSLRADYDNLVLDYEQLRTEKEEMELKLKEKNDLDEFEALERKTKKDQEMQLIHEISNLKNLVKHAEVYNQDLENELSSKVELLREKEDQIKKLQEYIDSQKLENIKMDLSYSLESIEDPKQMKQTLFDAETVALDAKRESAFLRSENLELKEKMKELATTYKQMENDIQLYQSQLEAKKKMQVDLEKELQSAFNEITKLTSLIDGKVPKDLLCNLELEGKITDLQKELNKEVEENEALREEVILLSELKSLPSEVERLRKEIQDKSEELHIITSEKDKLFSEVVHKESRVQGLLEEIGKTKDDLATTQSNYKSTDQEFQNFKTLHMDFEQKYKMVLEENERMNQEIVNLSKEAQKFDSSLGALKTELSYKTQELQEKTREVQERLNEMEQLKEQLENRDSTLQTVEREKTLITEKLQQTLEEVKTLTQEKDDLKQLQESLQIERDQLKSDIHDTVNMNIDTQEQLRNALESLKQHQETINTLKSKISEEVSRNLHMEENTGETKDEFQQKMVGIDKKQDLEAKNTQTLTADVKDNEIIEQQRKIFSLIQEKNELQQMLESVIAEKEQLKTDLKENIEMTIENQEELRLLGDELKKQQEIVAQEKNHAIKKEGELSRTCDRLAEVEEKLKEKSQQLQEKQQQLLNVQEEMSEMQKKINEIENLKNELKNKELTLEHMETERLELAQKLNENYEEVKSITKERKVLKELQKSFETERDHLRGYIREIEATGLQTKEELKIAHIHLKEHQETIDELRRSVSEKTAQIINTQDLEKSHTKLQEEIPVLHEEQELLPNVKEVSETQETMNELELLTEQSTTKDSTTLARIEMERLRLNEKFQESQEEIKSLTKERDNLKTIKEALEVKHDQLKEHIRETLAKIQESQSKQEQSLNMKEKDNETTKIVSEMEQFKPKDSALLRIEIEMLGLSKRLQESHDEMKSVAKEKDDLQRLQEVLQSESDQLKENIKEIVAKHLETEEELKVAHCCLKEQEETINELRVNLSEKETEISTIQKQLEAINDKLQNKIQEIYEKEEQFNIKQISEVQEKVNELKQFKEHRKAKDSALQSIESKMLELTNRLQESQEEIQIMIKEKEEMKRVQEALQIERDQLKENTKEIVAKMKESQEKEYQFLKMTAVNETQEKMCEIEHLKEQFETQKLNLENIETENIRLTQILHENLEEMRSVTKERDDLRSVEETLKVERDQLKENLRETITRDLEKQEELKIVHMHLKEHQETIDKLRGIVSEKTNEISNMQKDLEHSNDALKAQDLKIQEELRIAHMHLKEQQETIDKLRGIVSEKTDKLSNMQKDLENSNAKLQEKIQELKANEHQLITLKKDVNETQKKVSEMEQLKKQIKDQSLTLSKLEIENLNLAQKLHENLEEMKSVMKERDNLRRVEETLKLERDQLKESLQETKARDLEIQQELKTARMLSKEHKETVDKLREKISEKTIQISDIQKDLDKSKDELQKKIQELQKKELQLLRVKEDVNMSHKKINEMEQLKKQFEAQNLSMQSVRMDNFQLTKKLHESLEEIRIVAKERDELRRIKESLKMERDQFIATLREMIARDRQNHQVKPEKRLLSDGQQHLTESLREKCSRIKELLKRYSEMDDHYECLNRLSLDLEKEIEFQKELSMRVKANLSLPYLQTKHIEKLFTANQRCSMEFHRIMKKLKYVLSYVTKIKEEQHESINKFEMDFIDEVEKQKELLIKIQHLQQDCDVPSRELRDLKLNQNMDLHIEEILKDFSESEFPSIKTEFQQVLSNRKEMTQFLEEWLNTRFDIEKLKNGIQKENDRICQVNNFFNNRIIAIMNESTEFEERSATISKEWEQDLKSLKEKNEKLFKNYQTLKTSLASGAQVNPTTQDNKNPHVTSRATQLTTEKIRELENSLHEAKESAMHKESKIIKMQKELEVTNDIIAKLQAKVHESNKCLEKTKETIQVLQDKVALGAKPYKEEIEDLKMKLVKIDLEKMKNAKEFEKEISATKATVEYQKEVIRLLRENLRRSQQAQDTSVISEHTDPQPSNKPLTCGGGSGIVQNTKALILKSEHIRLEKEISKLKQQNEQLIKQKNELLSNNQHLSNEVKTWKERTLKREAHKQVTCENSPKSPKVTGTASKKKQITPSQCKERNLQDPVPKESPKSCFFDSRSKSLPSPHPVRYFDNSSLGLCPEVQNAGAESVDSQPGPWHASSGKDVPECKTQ

Row | Compound | Activity [1] | inhibition [2] | IC50 [3] | inhibition [4] | IC50 [5] | inhibition [6]
1 | FC(F)(F)c1ccc2[nH]c3ccccc3c2c1 | 57% | inactive | 14 µM | inactive | 0.95 µM | inactive
2 | CC(C)(C)c1ccc2c(c1)[nH]c1ccccc12 | 37% | inactive | 40 µM | inactive | 0.3 µM | inactive
3 | FC(F)(F)c1ccc2c(c1)[nH]c1ccccc12 | – | inactive | 11 µM | inactive | 0.26 µM | inactive
